Assay results taken from ChEMBL document CHEMBL1122206, “Use of adenine nucleotide derivatives to assess the potential of exo-active-site-directed reagents as species- or isozyme-specific enzyme inactivators. 5. Interactions of adenosine 5'-triphosphate derivatives with rat pyruvate kinases, Escherichia coli thymidine kinase, and yeast and rat …” (1982).

What was measured:
[1] = Tested for the velocity of 2.8 mM compound relative to that of 2.8 mM MgATP in the assay
How it was run: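 E. coli TK substrate test. 0.5 h after adding inhibitor, the mixture was diluted to 2.8 mM derivative in thymidine assay medium without ATP and with 1.42 mM MnCl2. Incubated 15 min at 37 °C, in the linear range. [14C]TMP formed was compared with that from 2.8 mM ATP under the same conditions.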

[2] = biological target: T1, Hexokinase-2 (Rattus norvegicus) (UniProt P27881); assay: Time dependent inhibition of hexokinase 2 activity after 6 h, at 5 mM compound
T1 sequence (whole entry): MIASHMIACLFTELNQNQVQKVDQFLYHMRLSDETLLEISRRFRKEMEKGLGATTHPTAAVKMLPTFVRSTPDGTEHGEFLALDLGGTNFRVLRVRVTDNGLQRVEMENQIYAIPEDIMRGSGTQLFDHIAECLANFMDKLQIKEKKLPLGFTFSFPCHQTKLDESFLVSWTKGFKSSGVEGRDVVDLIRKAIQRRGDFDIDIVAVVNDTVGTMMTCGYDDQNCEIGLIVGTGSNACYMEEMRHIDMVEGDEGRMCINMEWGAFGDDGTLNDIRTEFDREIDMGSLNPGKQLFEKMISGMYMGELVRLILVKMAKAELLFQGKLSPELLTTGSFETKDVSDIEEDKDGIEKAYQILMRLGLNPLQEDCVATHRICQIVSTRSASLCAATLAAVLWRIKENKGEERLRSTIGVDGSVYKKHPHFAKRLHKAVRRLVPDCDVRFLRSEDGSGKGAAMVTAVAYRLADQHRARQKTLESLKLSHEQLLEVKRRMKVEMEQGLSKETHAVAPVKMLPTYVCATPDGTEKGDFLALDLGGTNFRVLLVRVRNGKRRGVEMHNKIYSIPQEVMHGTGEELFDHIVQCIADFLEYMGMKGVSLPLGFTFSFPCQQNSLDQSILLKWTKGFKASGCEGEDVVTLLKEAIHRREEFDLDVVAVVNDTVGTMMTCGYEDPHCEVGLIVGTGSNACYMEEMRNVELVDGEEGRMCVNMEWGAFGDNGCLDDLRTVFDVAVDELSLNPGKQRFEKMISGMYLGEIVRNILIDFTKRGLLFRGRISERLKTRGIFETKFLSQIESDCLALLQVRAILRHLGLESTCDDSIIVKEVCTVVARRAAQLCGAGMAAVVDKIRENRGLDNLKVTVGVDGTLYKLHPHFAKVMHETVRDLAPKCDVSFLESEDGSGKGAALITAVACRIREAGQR

[3] = biological target: T2, Hexokinase-1 (Rattus norvegicus) (UniProt P05708); assay: Time dependent inhibition of Hexokinase type I activity after 6 h, at 22 degrees celsius, at 5 mM compound
T2 sequence (whole entry): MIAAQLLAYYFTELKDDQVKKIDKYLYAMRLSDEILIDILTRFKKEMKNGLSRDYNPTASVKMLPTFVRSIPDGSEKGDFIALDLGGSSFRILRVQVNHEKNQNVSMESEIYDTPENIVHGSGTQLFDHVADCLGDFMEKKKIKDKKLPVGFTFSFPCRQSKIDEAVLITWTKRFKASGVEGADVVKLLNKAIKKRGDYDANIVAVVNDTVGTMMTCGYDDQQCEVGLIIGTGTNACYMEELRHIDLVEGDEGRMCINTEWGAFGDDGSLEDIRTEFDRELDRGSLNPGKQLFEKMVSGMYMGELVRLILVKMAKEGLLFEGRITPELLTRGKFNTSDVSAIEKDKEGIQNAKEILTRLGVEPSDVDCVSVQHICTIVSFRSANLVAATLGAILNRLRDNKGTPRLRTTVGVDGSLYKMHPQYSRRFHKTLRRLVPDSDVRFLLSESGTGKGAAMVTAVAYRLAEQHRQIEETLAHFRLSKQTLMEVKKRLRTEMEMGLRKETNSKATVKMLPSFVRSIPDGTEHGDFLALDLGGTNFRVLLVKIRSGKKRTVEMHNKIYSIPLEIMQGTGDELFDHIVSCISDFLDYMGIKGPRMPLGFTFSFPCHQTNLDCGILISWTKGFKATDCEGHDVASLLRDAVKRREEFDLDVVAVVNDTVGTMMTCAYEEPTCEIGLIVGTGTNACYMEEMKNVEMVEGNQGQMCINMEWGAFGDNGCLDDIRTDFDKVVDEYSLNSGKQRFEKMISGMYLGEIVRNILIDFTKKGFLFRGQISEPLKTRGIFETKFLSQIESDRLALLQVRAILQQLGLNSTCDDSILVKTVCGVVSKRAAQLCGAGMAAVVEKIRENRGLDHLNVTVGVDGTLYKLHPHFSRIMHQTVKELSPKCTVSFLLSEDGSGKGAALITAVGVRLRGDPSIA

[4] = biological target: Thymidine kinase (Escherichia coli) (UniProt P23331); assay: Compound was tested for the initial inhibition of thymidine kinase by 1.4 mM compound in the presence of 5.7 mM ATP
Thymidine kinase (Escherichia coli), sequence (P23331 whole entry, looked up): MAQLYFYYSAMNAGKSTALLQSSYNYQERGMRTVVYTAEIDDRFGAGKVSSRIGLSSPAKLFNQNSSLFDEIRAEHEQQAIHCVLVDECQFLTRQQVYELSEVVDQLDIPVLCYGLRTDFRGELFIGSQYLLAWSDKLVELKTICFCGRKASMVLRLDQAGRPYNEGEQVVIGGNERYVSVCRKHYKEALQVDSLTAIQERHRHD

[5] = system: Saccharomyces cerevisiae; assay: Time dependent inhibition of hexokinase activity after 6 hr, at 22 degrees celsius, with 5 mM ATP derivative in yeast.
[6] = biological target: Thymidine kinase (Escherichia coli) (UniProt P23331); assay: Compound was tested for the loss of thymidine kinase activity from Escherichia coli after 6 hr at 0 degrees C at 10 mM
[7] = biological target: T1, Hexokinase-2 (Rattus norvegicus); assay: Substrate activity against Rat hexokinase II as 1:1 Mg complex at 5.0 mM
How it was run: (§1)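 Hexokinase activity read at 22 °C as A340 change, coupled to glucose-6-phosphate dehydrogenase, in 0.05 M Tris-HCl pH 7.6 with 6.6 mM MgCl2, 10 mM α-D-glucose and 0.93 mM NADP. Donor was 5.0 mM MgATP derivative (1:1 Mg complex) in place of ATP. Yeast HK was isoelectric-focused. Rat HK I and III came from electrofocused liver extract, HK II from dialysed muscle extract.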

[8] = biological target: T2, Hexokinase-1 (Rattus norvegicus); assay: Substrate activity for rat hexokinase I as 1:1 Mg complex at 5.0 mM; how it was run: as §1
[9] = biological target: T3, Hexokinase-3 (Rattus norvegicus) (UniProt P27926); assay: Substrate activity for rat hexokinase III as 1:1 Mg complex at 5.0 mM; how it was run: as §1
T3 sequence (whole entry): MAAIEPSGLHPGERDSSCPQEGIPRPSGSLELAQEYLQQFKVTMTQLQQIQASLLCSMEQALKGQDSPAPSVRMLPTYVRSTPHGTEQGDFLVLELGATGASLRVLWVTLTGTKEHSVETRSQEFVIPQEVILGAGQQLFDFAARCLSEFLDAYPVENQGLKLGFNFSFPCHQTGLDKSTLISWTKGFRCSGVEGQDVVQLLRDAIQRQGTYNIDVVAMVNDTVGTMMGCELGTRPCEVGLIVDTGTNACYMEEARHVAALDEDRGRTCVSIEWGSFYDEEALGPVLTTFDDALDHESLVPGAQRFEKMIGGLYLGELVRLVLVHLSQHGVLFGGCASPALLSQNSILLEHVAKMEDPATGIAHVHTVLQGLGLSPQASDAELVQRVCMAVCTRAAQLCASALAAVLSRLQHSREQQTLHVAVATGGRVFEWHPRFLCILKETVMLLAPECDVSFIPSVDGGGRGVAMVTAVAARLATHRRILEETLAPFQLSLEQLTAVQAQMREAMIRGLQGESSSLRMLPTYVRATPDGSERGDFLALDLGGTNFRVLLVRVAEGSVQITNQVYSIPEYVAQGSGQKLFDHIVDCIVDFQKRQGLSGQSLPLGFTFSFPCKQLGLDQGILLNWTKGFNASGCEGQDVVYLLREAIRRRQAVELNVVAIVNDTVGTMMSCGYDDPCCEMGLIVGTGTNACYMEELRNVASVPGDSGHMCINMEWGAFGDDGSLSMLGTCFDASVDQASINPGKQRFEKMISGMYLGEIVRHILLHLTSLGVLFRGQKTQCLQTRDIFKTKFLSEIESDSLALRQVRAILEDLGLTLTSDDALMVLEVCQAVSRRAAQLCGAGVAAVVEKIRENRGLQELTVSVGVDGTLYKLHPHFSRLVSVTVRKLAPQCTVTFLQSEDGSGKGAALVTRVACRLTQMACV

[10] = system: Saccharomyces cerevisiae; assay: Substrate activity against yeast hexokinase as 1:1 Mg complexes at 5.0 mM; how it was run: as §1
[11] = biological target: T3, Hexokinase-3 (Rattus norvegicus); assay: Time dependent inhibition of Hexokinase type III activity after 6 hr, at 22 degrees celsius, at 5 mM compound
[12] = biological target: T3, Hexokinase-3 (Rattus norvegicus); assay: Time dependent inhibition of Hexokinase type III activity after 6 h, at 22 degrees celsius, at 5 mM
[13] = biological target: Thymidine kinase (Escherichia coli) (UniProt P23331); assay: Compound was tested for the initial inhibition of thymidine kinase by 1.4 mM compound in the presence of 5.7 mM ATP in Escherichia coli
[14] = system: Saccharomyces cerevisiae; assay: Compound was tested for time dependent inhibition of hexokinase activity after 6 hr, at 22 degrees celsius, with 5 mM ATP derivative in yeast hexokinase
[15] = biological target: Thymidine kinase (Escherichia coli) (UniProt P23331); assay: Compound was tested for the lose of thymidine kinase activity after 6 hr, at 0 degrees celsius, with 10 mM ATP derivative. values were expressed in percent
[16] = Substrate concentration for half maximal velocity was reported for yeast hexokinase
How it was run: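 Coupled glucose-6-phosphate dehydrogenase/NADP assay: A340 rate at 22 °C in 0.05 M Tris-HCl pH 7.6 with 6.6 mM MgCl2, 10 mM α-D-glucose and 0.93 mM NADP, nucleotide varied. KM was taken from linear double-reciprocal plots. Rat HK I and III came from electrofocused, dialysed liver extract, HK II from dialysed muscle extract, and yeast HK was isoelectric-focused.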

[17] = Compound was tested for substrate constants with yeast hexokinase. Maximal velocity Vmax was reported
How it was run: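 Hexokinase KM and Vmax taken from linear double-reciprocal plots of initial velocity vs. nucleotide level. Assays at 22 °C, coupled to glucose-6-phosphate dehydrogenase (A340), in 0.05 M Tris-HCl pH 7.6 with 6.6 mM MgCl2, 10 mM glucose and 0.93 mM NADP. Yeast HK was isoelectric-focused. Rat HK I and III came from liver, HK II from muscle (male Sprague-Dawley).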

| Velocity [1] [%] | inhibition [2] [%] | inhibition [3] [%] | inhibition [4] [%] | inhibition [5] [%] | inhibition [6] [%] | Relative velocity [7] | Relative velocity [8] | Relative velocity [9] | Relative velocity [10] | inhibition [11] [%] | inhibition [12] [%] | inhibition [13] [%] | inhibition [14] [%] | inhibition [15] [%] | Km [16] [µM] | Vmax [17] [%] | Compound |
| --- | --- | --- | --- | --- | --- | --- | --- | --- | --- | --- | --- | --- | --- | --- | --- | --- | --- |
| > 25 | 0 | 0 | 28 | 0 | 58 | – | – | – | – | – | – | – | – | – | – | – | O=C(CI)NCCCCCCC(=O)NCCCNc1ncnc2c1ncn2[C@@H]1O[C@H](COP(=O)(O)OP(=O)(O)OP(=O)(O)O)[C@@H](O)[C@H]1O |
| 13 | – | – | 26 | 0 | 0 | 0.6 | 0.92 | 1.31 | 0.75 | 0 | – | – | – | – | – | – | O=C(CI)NCCCCCNc1ncnc2c1ncn2[C@@H]1O[C@H](COP(=O)(O)OP(=O)(O)OP(=O)(O)O)[C@@H](O)[C@H]1O |
| 14 | 0 | 0 | 12 | 0 | 0 | – | – | – | – | – | 0 | – | – | – | – | – | CN(CCCCN(C)C(=O)CCCNc1ncnc2c1ncn2[C@@H]1O[C@H](COP(=O)(O)OP(=O)(O)OP(=O)(O)O)[C@@H](O)[C@H]1O)C(=O)CCCNC(=O)CI |
| > 39 | – | 0 | 13 | 0 | 74 | 0.57 | 0.79 | 1.04 | 1.06 | – | 0 | – | – | – | – | – | O=C(CI)NCCCCCC(=O)NCCCNc1ncnc2c1ncn2[C@@H]1O[C@H](COP(=O)(O)OP(=O)(O)OP(=O)(O)O)[C@@H](O)[C@H]1O |
| 57 | 0 | 0 | – | – | – | 0.85 | 1.66 | 2.06 | 0.94 | – | – | 16 | 0 | 0 | – | – | CN(CCCCCCN(C)c1ncnc2c1ncn2[C@@H]1O[C@H](COP(=O)(O)OP(=O)(O)OP(=O)(O)O)[C@@H](O)[C@H]1O)C(=O)CCCCCCNC(=O)CI |
| – | – | – | – | – | – | – | – | – | – | – | – | – | – | – | 300 | 75 | CN(CCCCN(C)c1ncnc2c1ncn2[C@@H]1O[C@H](COP(=O)(O)OP(=O)(O)OP(=O)(O)O)[C@@H](O)[C@H]1O)C(=O)CCCCCNC(=O)OCc1ccccc1 |
| 39 | 0 | 0 | 12 | 0 | 0 | – | – | – | – | – | 0 | – | – | – | – | – | O=C(CI)NCCCCC(=O)NCCCCCCNc1ncnc2c1ncn2[C@@H]1O[C@H](COP(=O)(O)OP(=O)(O)OP(=O)(O)O)[C@@H](O)[C@H]1O |
| > 34 | 0 | 0 | 5 | 0 | 51 | – | – | – | – | – | 0 | – | – | – | – | – | CN(CCCN(C)C(=O)CCCCNc1ncnc2c1ncn2[C@@H]1O[C@H](COP(=O)(O)OP(=O)(O)OP(=O)(O)O)[C@@H](O)[C@H]1O)C(=O)CCCCNC(=O)CI |
| 34 | 0 | 0 | 9 | 0 | 0 | – | – | – | – | – | 0 | – | – | – | – | – | CN(CCCCN(C)C(=O)CCCCNc1ncnc2c1ncn2[C@@H]1O[C@H](COP(=O)(O)OP(=O)(O)OP(=O)(O)O)[C@@H](O)[C@H]1O)C(=O)CCCCNC(=O)CI |
